# Assay results: ChEMBL document CHEMBL1132168, “Cycloalkanecarboxylic esters derived from lysergol, dihydrolysergol-I, and elymoclavine as partial agonists and antagonists at rat 5-HT2A receptors: pharmacological evidence that the indolo[4,3-fg]quinoline system of the ergolines is responsible for high 5-HT2A receptor affinity” (J Med Chem, 1999)
# “And” between values parts separate entries of the source, which are not always exact repeats. Equal entries are not always repeated.
# Columns and labels:
# [1] = target: T1, Adrenergic receptor alpha-1 (Rattus norvegicus, UniProt P15823+P23944+P43140); assay: Ability to block alpha-1 adrenergic receptor-mediated contractions of rat aorta.; format: functional
# T1 sequence (P15823 whole entry): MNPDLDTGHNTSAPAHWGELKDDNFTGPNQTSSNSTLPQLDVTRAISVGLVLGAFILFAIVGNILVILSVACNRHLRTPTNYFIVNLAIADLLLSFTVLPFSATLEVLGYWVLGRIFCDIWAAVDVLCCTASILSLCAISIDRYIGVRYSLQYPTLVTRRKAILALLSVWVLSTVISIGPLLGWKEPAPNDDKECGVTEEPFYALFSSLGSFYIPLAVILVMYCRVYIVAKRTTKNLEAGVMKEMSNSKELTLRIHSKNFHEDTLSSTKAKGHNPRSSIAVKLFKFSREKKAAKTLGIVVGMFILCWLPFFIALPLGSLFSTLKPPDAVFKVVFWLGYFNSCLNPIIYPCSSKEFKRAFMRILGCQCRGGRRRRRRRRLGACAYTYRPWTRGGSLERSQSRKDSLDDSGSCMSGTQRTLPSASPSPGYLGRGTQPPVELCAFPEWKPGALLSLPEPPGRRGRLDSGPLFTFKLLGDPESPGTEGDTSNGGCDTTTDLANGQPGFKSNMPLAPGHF
# T1 sequence (P23944 whole entry): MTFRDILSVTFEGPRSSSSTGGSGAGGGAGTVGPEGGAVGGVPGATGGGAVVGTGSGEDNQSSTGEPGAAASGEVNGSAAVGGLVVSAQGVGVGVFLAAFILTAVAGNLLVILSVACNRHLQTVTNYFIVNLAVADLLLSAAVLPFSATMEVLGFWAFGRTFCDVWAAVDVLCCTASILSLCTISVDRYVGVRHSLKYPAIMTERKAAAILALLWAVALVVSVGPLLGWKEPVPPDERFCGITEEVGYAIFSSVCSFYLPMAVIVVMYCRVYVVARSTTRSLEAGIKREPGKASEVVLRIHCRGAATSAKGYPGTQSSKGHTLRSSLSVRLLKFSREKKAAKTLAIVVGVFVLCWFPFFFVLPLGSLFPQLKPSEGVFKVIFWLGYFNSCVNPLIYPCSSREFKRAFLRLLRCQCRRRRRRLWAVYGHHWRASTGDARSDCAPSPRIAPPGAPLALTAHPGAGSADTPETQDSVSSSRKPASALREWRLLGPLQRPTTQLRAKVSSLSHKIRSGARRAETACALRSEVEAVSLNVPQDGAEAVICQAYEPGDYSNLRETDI
# T1 sequence (P43140 whole entry): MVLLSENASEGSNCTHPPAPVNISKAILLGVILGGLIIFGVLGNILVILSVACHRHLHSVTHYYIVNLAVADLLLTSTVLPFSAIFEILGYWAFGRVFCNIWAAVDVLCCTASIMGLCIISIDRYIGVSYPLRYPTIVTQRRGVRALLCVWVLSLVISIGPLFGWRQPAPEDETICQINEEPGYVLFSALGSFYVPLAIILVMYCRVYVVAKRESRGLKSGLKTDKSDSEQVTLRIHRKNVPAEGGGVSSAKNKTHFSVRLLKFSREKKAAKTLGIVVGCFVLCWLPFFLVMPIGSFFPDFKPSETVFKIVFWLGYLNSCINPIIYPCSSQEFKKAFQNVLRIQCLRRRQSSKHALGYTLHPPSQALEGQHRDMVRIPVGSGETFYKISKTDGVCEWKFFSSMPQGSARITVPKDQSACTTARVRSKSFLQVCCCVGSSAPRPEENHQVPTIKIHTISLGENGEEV
# Summary of the method: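 Endothelium-denuded rat thoracic aorta rings (4–6 mm) in modified Krebs-Henseleit, 37 °C, 95% O2/5% CO2, with (R,S)-propranolol 1 μM. Resting force 20 mN. During 140 min equilibration, rings were stimulated twice with (R)-phenylephrine 100 nM. Two cumulative phenylephrine contraction curves were run, without and then with antagonist added 30 min before.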
# [2] = Specificity of compound towards 5-HT2A receptor to that of 5-HT1B receptor; format: functional
# [3] = target: 5-hydroxytryptamine receptor 1B (Homo sapiens, UniProt P28222); assay: Affinity of compound towards 5-hydroxytryptamine 1B receptor in isolated guinea-pig iliac artery; format: functional, tissue-based, Cavia porcellus; settings: target entry is the homologue from another species; read-out: pA2 (converted)
# Summary of the method: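 Iliac artery segments (1–2 mm), resting force 5 mN. Krebs-Henseleit contained ketanserin 1 μM, mepyramine 0.3 μM, cimetidine 30 μM and cocaine 30 μM. […] Two 5-HT curves were run 80 min apart, the second after 45 min with compound.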
# [4] = target: T2, 5-hydroxytryptamine receptor 2A (Rattus norvegicus, UniProt P14842); assay: Blocking 5-HT2A receptor-mediated contractions of rat tail artery; format: functional, tissue-based; settings: read-out: pA2 (converted)
# Summary of the method: (§1)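 Endothelium-denuded rat ventral caudal artery segments (4–5 mm), isometric, resting force 5 mN. Segments were primed once with 5-HT 1 μM during 120 min equilibration. Prazosin 30 nM and cocaine 6 μM were present throughout. Two cumulative 5-HT curves were run 60 min apart, the second after 30–60 min with antagonist. pKP by Marano–Kaumann; pA2 by Schild or as apparent pA2. Mean ± SEM, n segments, ≥2 animals.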
# [5] = Specificity towards 5-HT2A receptor to that of alpha-1 adrenoceptor.; format: functional
# [6] = target: T2, 5-hydroxytryptamine receptor 2A; assay: Effectiveness of compound in blocking 5-hydroxytryptamine 2A receptor-mediated contractions of rat tail artery; format: functional, tissue-based; settings: read-out: pA2 (converted); summary of the method: as §1
# [7] = target: 5-hydroxytryptamine receptor 2A (Rattus norvegicus) (UniProt P14842); assay: Effectiveness in blocking 5-HT2A receptor-mediated contractions of rat tail artery; format: functional, tissue-based; summary of the method: as §1
# [8] = target: T2, 5-hydroxytryptamine receptor 2A; assay: Partial agonism at 5-HT2A receptor was evaluated in presence of ketanserin (3-10 nM) in isolated rat tail artery; format: functional, tissue-based; settings: read-out: pA2 (converted)
# Summary of the method: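 Rat caudal artery, endothelium removed, with prazosin 30 nM and cocaine 6 μM present. A 5-HT curve was followed after 60 min by a cumulative agonist curve, with ketanserin 3 nM added 30 min beforehand. The rightward shift was compared with that in control segments run without ketanserin.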
# [9] = target: 5-hydroxytryptamine receptor 2A (Rattus norvegicus) (UniProt P14842); assay: Relative potency towards 5-HT2A receptor of rat tail artery; format: functional, tissue-based
# Summary of the method: (§2)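 Endothelium-denuded rat caudal artery segments, resting force 5 mN, with prazosin 30 nM and cocaine 6 μM present. Two cumulative curves were run on each segment 60 min apart: first 5-HT, then the test agonist. pKP was taken from a Kenakin plot of equieffective 5-HT and agonist concentrations. Mean ± SEM from n segments, ≥2 animals.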
# [10] = target: 5-hydroxytryptamine receptor 2A (Rattus norvegicus) (UniProt P14842); assay: Intrinsic activity towards 5-HT2A receptor of rat tail artery; format: functional, tissue-based; summary of the method: as §2
# [11] = target: 5-hydroxytryptamine receptor 2A (Rattus norvegicus) (UniProt P14842); settings: Tail
# Sequence of 5-hydroxytryptamine receptor 2A (Rattus norvegicus) (P14842 whole entry): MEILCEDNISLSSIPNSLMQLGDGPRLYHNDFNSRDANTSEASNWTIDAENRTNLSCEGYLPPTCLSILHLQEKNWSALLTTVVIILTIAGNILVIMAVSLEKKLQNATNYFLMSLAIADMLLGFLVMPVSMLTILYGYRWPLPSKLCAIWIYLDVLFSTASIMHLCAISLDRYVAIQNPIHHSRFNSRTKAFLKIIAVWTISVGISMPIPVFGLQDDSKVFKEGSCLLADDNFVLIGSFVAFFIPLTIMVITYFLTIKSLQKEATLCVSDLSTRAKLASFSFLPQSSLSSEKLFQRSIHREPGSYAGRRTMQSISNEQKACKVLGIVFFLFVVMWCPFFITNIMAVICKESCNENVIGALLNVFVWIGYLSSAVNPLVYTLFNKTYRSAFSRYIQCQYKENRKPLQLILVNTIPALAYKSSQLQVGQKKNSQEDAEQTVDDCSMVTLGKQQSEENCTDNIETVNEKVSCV
# T2 sequence (P14842 whole entry): as above
# Sequence of 5-hydroxytryptamine receptor 1B (P28222 whole entry): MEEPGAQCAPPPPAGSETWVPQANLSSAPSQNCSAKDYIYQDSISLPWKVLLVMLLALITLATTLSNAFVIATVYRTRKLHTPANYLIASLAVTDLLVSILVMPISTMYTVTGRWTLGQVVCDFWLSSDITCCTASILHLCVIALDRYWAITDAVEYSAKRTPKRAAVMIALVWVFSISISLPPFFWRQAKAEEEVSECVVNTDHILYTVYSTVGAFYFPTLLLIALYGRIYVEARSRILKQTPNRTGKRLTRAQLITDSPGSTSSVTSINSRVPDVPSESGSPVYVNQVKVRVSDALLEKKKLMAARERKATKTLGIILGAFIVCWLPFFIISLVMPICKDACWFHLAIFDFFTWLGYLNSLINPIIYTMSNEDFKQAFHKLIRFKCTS
Structure (SMILES),pA2 [1],Specificity [2],Kb [3],Kb [4],Specificity [5],Kb [6],pKp [7],Kb [8],Relative potency [9],Intrinsic activity [10],pKp [11]
CC(C)n1cc2c3c(cccc31)C1=C[C@@H](CO)CN(C)[C@@H]1C2.O=C(O)/C=C\C(=O)O,6.05,295,209 nM,0.708 nM,1260,–,–,–,–,–,–
CC(C)n1cc2c3c(cccc31)[C@H]1C[C@@H](CO)CN(C)[C@@H]1C2.O=C(O)/C=C\C(=O)O,6.12,589,1860 nM,3.16 nM,240,–,–,–,–,–,–
CC(C)n1cc2c3c(cccc31)[C@H]1C=C(CO)CN(C)[C@@H]1C2.O=C(O)/C=C\C(=O)O,5.69,1180,851 nM,0.724 nM,2820,–,–,–,–,–,–
CC(C)n1cc2c3c(cccc31)C1=C[C@@H](COC(=O)C3CCCCCC3)CN(C)[C@@H]1C2.O=C(O)/C=C\C(=O)O,4.93,–,–,–,661,17.8 nM,–,–,–,–,–
CC(C)n1cc2c3c(cccc31)[C@H]1C[C@@H](COC(=O)C3CC3)CN(C)[C@@H]1C2.O=C(O)/C=C\C(=O)O,5.55,–,–,–,468,6.03 nM,–,–,–,–,–
CN1C[C@H](COC(=O)C2CCC2)C=C2c3cccc4[nH]cc(c34)C[C@H]21.O=C(O)/C=C\C(=O)O,5.52,–,–,–,174,–,7.76 and 7.36,0.741 nM,185%,0.13,–
CN1C[C@H](COC(=O)C2CCCCC2)C=C2c3cccc4[nH]cc(c34)C[C@H]21.O=C(O)/C=C\C(=O)O,5.05,–,–,–,68,–,6.92,0.661 nM,49%,0.18,6.88
